{
  "source": "PubChem BioAssay",
  "note": "Values without a mark were called inactive. Active and inactive are the calls of the source.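 The calls were made as follows, unless noted: active = a full or partial loss of lipid-probe fluorescence in the fish gall bladder, intestine or both, judged by eye; inactive = no fluorescence loss, or compound toxic to the fish.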",
  "data": [
    {"molecular_target": "Alpha-2C adrenergic receptor (Homo sapiens) (UniProt P18825)", "sequence (P18825 whole entry, looked up)": "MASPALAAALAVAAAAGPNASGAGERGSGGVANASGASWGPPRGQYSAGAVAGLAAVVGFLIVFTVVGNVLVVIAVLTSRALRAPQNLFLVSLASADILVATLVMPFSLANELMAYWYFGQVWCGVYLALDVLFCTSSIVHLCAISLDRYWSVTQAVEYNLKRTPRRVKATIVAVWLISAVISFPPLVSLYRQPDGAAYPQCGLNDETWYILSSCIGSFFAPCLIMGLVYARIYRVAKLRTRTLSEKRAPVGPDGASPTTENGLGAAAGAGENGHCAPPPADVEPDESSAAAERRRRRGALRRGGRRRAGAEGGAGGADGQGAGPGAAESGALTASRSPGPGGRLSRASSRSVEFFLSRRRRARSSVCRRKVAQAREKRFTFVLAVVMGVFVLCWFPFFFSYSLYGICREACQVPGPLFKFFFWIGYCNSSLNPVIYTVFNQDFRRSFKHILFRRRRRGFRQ", "assay": "modulators of alpha2C/GIRK thallium flux, primary screen, cell-based, HEK293 alpha2C/GIRK1/2 (AID 624;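 active = fluorescence slope after compound addition differing from the mean of all screened samples at 99.7% confidence, in either direction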;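 also: slope of fluorescence ratio to pre-addition baseline per second over 15 to 24 s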)", "details": "thallium flux BTC fluorescence, at 10 µM, actives lie on both sides", "values": [
      {"smiles": "COC(=O)C1C2C=CC3(CN(CC4CCCO4)C(=O)C13)O2", "note": "(stereo not given)", "slope": 0.00504},
      {"smiles": "N#Cc1c(-c2ccc3c(c2)OCO3)csc1N", "slope": 0.00604},
      {"smiles": "CCN(CC(=O)Nc1ccc2c(c1)CCC2)Cc1nc2ccccc2c(=O)[nH]1", "slope": 0.00524},
      {"smiles": "O=C(Nc1ccncc1)c1cc2ccccc2o1", "slope": 0.00527},
      {"smiles": "COc1cc(C(=O)NCC(=O)OCC(=O)c2ccc[nH]2)cc(OC)c1OC", "slope": 0.00501},
      {"smiles": "Cc1cc(C(=O)COC(=O)CCc2nc3ccccc3s2)c(C)n1C", "slope": 0.00538},
      {"smiles": "O=C1c2ccccc2C(=O)N1c1cccc(-c2nc3ccccc3o2)c1", "slope": 0.00482},
      {"smiles": "Cc1ccc2[nH]c3c(c2c1)CN(C(=O)CN1CCN(c2cccc(C)c2C)CC1)CC3", "slope": 0.00467},
      {"smiles": "CN(CCNC(=O)c1ccc(N2CCCC2=O)cc1)CCc1ccccc1", "slope": 0.00561},
      {"smiles": "Cc1cccc(-n2ncc3c(NCc4cccs4)ncnc32)c1", "slope": 0.00473},
      {"smiles": "COc1ccccc1C1N(c2ccc(F)cc2)C(=O)C2CCCN21", "note": "(stereo not given)", "slope": 0.00544},
      {"smiles": "COCC(=O)n1nc(NCc2ccc(OC)cc2)nc1NCc1ccc(OC)cc1", "slope": 0.00518},
      {"smiles": "O=C(CSc1nc2ccccc2o1)N1CCN(C(=O)c2ccco2)CC1", "slope": 0.00634},
      {"smiles": "Cc1nn(Cc2ccccc2)c(C)c1NC(=O)c1cc(-c2ccco2)on1", "slope": 0.00588},
      {"smiles": "O=C(COc1ccc(F)cc1)Nc1ccc(-n2cnnn2)cc1", "slope": 0.00564},
      {"smiles": "Cc1cc(NC(=O)CSc2nc3c(c(-c4cccnc4)c2C#N)CCC3)no1", "slope": 0.00719},
      {"smiles": "O=C1C2CCCN2C(c2ccccc2)N1c1ccc(Cl)cc1", "note": "(stereo not given)", "slope": 0.00548},
      {"smiles": "COC(=O)c1ccccc1NC(=O)CN1CCC(n2nnc3cc(F)ccc32)CC1", "slope": 0.00532},
      {"smiles": "Cc1nn(-c2ccccc2)c2[nH]c(C(F)(F)F)cc(=O)c12", "slope": 0.00725},
      {"smiles": "Cc1ccc(S(=O)(=O)N2CCN(C(=O)N3CCOCC3)C2C)cc1", "note": "(stereo not given)", "slope": 0.00556},
      {"smiles": "O=C(CCC(=O)OCC(=O)c1ccccc1)NC1CCCCC1", "slope": 0.00794},
      {"smiles": "COc1cccc(Nc2nnc(SCC(=O)N3CC(C)OC(C)C3)s2)c1", "note": "(stereo not given)", "slope": 0.00562},
      {"smiles": "O=C(NCc1ccco1)c1cccc(S(=O)(=O)N2CCCCC2)c1", "slope": 0.00571},
      {"smiles": "CSc1ccc(-c2cc(=O)c3ccccc3o2)cc1", "slope": 0.00442},
      {"smiles": "CCN(CC)C(c1ccc(C)cc1)c1nnnn1C1CCCCC1", "note": "(stereo not given)", "slope": 0.00367},
      {"smiles": "Cc1nonc1NC(=O)c1ccccc1Br", "slope": 0.00524},
      {"smiles": "Cc1cc(NC(=O)Cc2c(F)cccc2Cl)no1", "slope": 0.00621},
      {"smiles": "Cc1cc(C)nc(SCc2nnc(SCC(=O)Nc3ncc(C)s3)n2Cc2ccco2)n1", "slope": 0.00544},
      {"smiles": "CSc1ccccc1NC(=O)CN(c1ccccc1)S(=O)(=O)N(C)C", "slope": 0.00624},
      {"smiles": "Cc1cc(NC(=O)C(C)(C)C)no1", "slope": 0.005},
      {"smiles": "O=C(c1nn2cccnc2c1Cl)N1CCN(c2ccccc2)CC1", "slope": 0.00475},
      {"smiles": "Cc1ccc(NC(=O)COC(=O)c2ccn(C)n2)cc1", "slope": 0.0046},
      {"smiles": "COCCCN1C(=O)C(O)=C(C(C)=O)C1c1ccccn1", "note": "(stereo not given)", "slope": 0.00486},
      {"smiles": "CN(C)c1nc(Oc2ccc(N)cc2)nc(N(C)C)n1", "slope": 0.00462},
      {"smiles": "CC(=O)NCCc1ccc(S(=O)(=O)NCc2ccc3c(c2)OCO3)cc1", "slope": 0.00549},
      {"smiles": "N#Cc1c(N)oc(-c2cccs2)c1-c1cccs1", "slope": 0.00454},
      {"smiles": "O=c1c2cnn(-c3ccccc3)c2ncn1/N=C/c1ccncc1", "slope": 0.00444},
      {"smiles": "Cc1c(Cl)cccc1NC(=O)CCN1CCCCCC1", "slope": 0.00752},
      {"smiles": "CCNc1ccc(S(=O)(=O)C(F)(F)F)cc1NC(=O)C12CCC(CC1)C2", "slope": 0.0047},
      {"smiles": "O=C(CSc1n[nH]c(=O)[nH]c1=O)c1ccccc1", "slope": 0.00685}
    ]},
    {"tested_on": "not listed separately", "assay": "inhibitors of larval lipid processing in zebrafish, primary screen, whole organism, PED6 fluorescence, gall bladder and intestine (AID 686);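 also: larvae 5 to 7 days old with five fish per well; signal comes from phospholipase A2 cleavage of quenched PED6 carried via bile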", "details": "Zebrafish larvae PED6 lipid processing, fluorescence scoring; screened at 20 µM (by protocol)", "summary_of_the_method": "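Incubation: overnight exposure of larvae to compound plus PED6 / Test system: live zebrafish larvae aged 5-7 days, whole organism / Amount: 5 larvae per well / Read-out basis: visual per-well fluorescence inhibition score / Signal: visual fluorescence microscopy scoring of gall bladder, gut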", "values": [
      {"smiles": "COC(=O)C1C2C=CC3(CN(CC4CCCO4)C(=O)C13)O2", "note": "(stereo not given)", "outcome": "inactive"},
      {"smiles": "N#Cc1c(-c2ccc3c(c2)OCO3)csc1N", "outcome": "inactive"},
      {"smiles": "CCN(CC(=O)Nc1ccc2c(c1)CCC2)Cc1nc2ccccc2c(=O)[nH]1", "outcome": "inactive"},
      {"smiles": "O=C(Nc1ccncc1)c1cc2ccccc2o1", "outcome": "inactive; toxic"},
      {"smiles": "COc1cc(C(=O)NCC(=O)OCC(=O)c2ccc[nH]2)cc(OC)c1OC", "outcome": "inactive"},
      {"smiles": "Cc1cc(C(=O)COC(=O)CCc2nc3ccccc3s2)c(C)n1C", "outcome": "inactive"},
      {"smiles": "O=C1c2ccccc2C(=O)N1c1cccc(-c2nc3ccccc3o2)c1", "outcome": "inactive"},
      {"smiles": "Cc1ccc2[nH]c3c(c2c1)CN(C(=O)CN1CCN(c2cccc(C)c2C)CC1)CC3", "outcome": "inactive"},
      {"smiles": "CN(CCNC(=O)c1ccc(N2CCCC2=O)cc1)CCc1ccccc1", "outcome": "inactive"},
      {"smiles": "Cc1cccc(-n2ncc3c(NCc4cccs4)ncnc32)c1", "outcome": "inactive"},
      {"smiles": "COc1ccccc1C1N(c2ccc(F)cc2)C(=O)C2CCCN21", "note": "(stereo not given)", "outcome": "inactive"},
      {"smiles": "COCC(=O)n1nc(NCc2ccc(OC)cc2)nc1NCc1ccc(OC)cc1", "outcome": "inactive"},
      {"smiles": "O=C(CSc1nc2ccccc2o1)N1CCN(C(=O)c2ccco2)CC1", "outcome": "inactive"},
      {"smiles": "Cc1nn(Cc2ccccc2)c(C)c1NC(=O)c1cc(-c2ccco2)on1", "outcome": "inactive"},
      {"smiles": "O=C(COc1ccc(F)cc1)Nc1ccc(-n2cnnn2)cc1", "outcome": "inactive"},
      {"smiles": "Cc1cc(NC(=O)CSc2nc3c(c(-c4cccnc4)c2C#N)CCC3)no1", "outcome": "inactive"},
      {"smiles": "O=C1C2CCCN2C(c2ccccc2)N1c1ccc(Cl)cc1", "note": "(stereo not given)", "outcome": "inactive"},
      {"smiles": "COC(=O)c1ccccc1NC(=O)CN1CCC(n2nnc3cc(F)ccc32)CC1", "outcome": "inactive"},
      {"smiles": "Cc1nn(-c2ccccc2)c2[nH]c(C(F)(F)F)cc(=O)c12", "outcome": "inactive"},
      {"smiles": "Cc1ccc(S(=O)(=O)N2CCN(C(=O)N3CCOCC3)C2C)cc1", "note": "(stereo not given)", "outcome": "inactive"},
      {"smiles": "O=C(CCC(=O)OCC(=O)c1ccccc1)NC1CCCCC1", "outcome": "inactive"},
      {"smiles": "COc1cccc(Nc2nnc(SCC(=O)N3CC(C)OC(C)C3)s2)c1", "note": "(stereo not given)", "outcome": "inactive"},
      {"smiles": "O=C(NCc1ccco1)c1cccc(S(=O)(=O)N2CCCCC2)c1", "outcome": "inactive"},
      {"smiles": "CSc1ccc(-c2cc(=O)c3ccccc3o2)cc1", "outcome": "inactive"},
      {"smiles": "CCN(CC)C(c1ccc(C)cc1)c1nnnn1C1CCCCC1", "note": "(stereo not given)", "outcome": "inactive"},
      {"smiles": "Cc1nonc1NC(=O)c1ccccc1Br", "outcome": "inactive"},
      {"smiles": "Cc1cc(NC(=O)Cc2c(F)cccc2Cl)no1", "outcome": "inactive"},
      {"smiles": "Cc1cc(C)nc(SCc2nnc(SCC(=O)Nc3ncc(C)s3)n2Cc2ccco2)n1", "outcome": "inactive"},
      {"smiles": "CSc1ccccc1NC(=O)CN(c1ccccc1)S(=O)(=O)N(C)C", "outcome": "inactive"},
      {"smiles": "Cc1cc(NC(=O)C(C)(C)C)no1", "outcome": "inactive"},
      {"smiles": "O=C(c1nn2cccnc2c1Cl)N1CCN(c2ccccc2)CC1", "outcome": "inactive"},
      {"smiles": "Cc1ccc(NC(=O)COC(=O)c2ccn(C)n2)cc1", "outcome": "inactive"},
      {"smiles": "COCCCN1C(=O)C(O)=C(C(C)=O)C1c1ccccn1", "note": "(stereo not given)", "outcome": "active; weak signal in gallbladder only"},
      {"smiles": "CN(C)c1nc(Oc2ccc(N)cc2)nc(N(C)C)n1", "outcome": "inactive"},
      {"smiles": "CC(=O)NCCc1ccc(S(=O)(=O)NCc2ccc3c(c2)OCO3)cc1", "outcome": "inactive"},
      {"smiles": "N#Cc1c(N)oc(-c2cccs2)c1-c1cccs1", "outcome": "inactive"},
      {"smiles": "O=c1c2cnn(-c3ccccc3)c2ncn1/N=C/c1ccncc1", "outcome": "inactive"},
      {"smiles": "Cc1c(Cl)cccc1NC(=O)CCN1CCCCCC1", "outcome": "inactive"},
      {"smiles": "CCNc1ccc(S(=O)(=O)C(F)(F)F)cc1NC(=O)C12CCC(CC1)C2", "outcome": "inactive"},
      {"smiles": "O=C(CSc1n[nH]c(=O)[nH]c1=O)c1ccccc1", "outcome": "inactive"}
    ]}
  ]
}
